For experiment [1], the system named is J774.A1. The experiment in a line: Antiinflammatory activity in mouse J774.A1 cells assessed as decrease in LPS-induced IL-6 secretion at 20 uM preincubated for 30 mins followed by LPS stimulation and measured after 24 hrs by ELISA. Particulars: time 24.5 hrs. The class given is functional. In a few lines:
(§1)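 J774A.1 macrophages pretreated 30 min with 20 μM compound, DMSO as negative control. Cells then stimulated with LPS at 0.5 μg/mL for 24 h. IL-6 and TNF-α in the culture medium measured by ELISA.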
In general terms: ELISA stands for enzyme-linked immunosorbent assay.

The subject of experiment [2] is J774.A1. Put plainly: Antiinflammatory activity in mouse J774.A1 cells assessed as decrease in LPS-induced TNF-alpha secretion at 20 uM preincubated for 30 mins followed by LPS stimulation and measured after 24 hrs by ELISA. The class given is functional. As to conditions: time 24.5 hrs. In short, it runs like this:
as §1

The test system of experiment [3] is Mus musculus. The experiment in a line: Antiinflammatory activity in C57BL/6J mouse model of LPS-induced acute lung injury assessed as reduction in […] infiltration at 20 mg/kg, po administered 30 mins prior to LPS treatment and measured after 6 hrs by F4/80 antibody staining based assay. In kind it is functional, organism-based. Particulars: time 6.5 hrs. In short, it runs like this:
(§2)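 Oral pretreatment 30 min before intratracheal LPS at 5 mg/kg, with a saline sham group. Lungs taken at 6 h. Sections immunostained for F4/80 (macrophage marker) or for p-p65, counterstained with hematoxylin. Percentage of positive cells assessed.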

The subject of experiment [4] is Mus musculus. Put plainly: Antiinflammatory activity in C57BL/6J mouse model of LPS-induced acute lung injury assessed as reduction in neutrophil count in BALF at 20 mg/kg, po administered 30 mins prior to LPS treatment and measured after 6 hrs by Wright and Giemsa staining based analysis. The class given is functional, organism-based. As to conditions: time 6.5 hrs. In short, it runs like this:
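Oral dosing 30 min before intratracheal LPS at 5 mg/kg, with a saline sham group. BALF collected at 6 h and neutrophils counted by Wright-Giemsa staining, given relative to control. Mean ± SEM, n = 8.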

Experiment [5] deals with Mus musculus. The experiment in a line: Antiinflammatory activity in C57BL/6J mouse model of LPS-induced acute lung injury assessed as reduction in p-p65 level at 20 mg/kg, po administered 30 mins prior to LPS treatment and measured after 6 hrs by immunohistochemical analysis. In kind it is functional, organism-based. Particulars: time 6.5 hrs. In a few lines:
as §2

Experiment [6] has as its system J774.A1. The experiment in a line: Antiinflammatory activity in mouse J774.A1 cells assessed as decrease in LPS-induced TNF-alpha secretion preincubated for 30 mins followed by LPS stimulation and measured after 24 hrs by ELISA. The class given is functional, cell-based. As to conditions: for Activity: time 24.5 hrs. In short, it runs like this:
(§3)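 J774A.1 cells pretreated 30 min across a concentration range, then challenged with LPS at 0.5 μg/mL for 24 h. Secreted IL-6 or TNF-α measured in the medium by ELISA, and IC50 taken from dose–response. Mean ± SEM of 3 independent experiments.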

The test system of experiment [7] is J774.A1. The experiment in a line: Antiinflammatory activity in mouse J774.A1 cells assessed as decrease in LPS-induced IL-6 secretion preincubated for 30 mins followed by LPS stimulation and measured after 24 hrs by ELISA. The class given is functional, cell-based. Particulars: for Activity: time 24.5 hrs. In short, it runs like this: as §3

Each structure is given as a SMILES string. Active and inactive are the calls of the source. The rule behind the calls is not given here.

On to `Cc1ccc(CS(=O)(=O)c2ccc(N3CCN(c4ccc([N+](=O)[O-])cc4)CC3)c([N+](=O)[O-])c2)cc1`, for which the result in the experiment on J774.A1 [1] and with J774.A1 [2] was inactive.

For `COc1cccc(CS(=O)(=O)c2ccc(N3CCN(Cc4cccc([N+](=O)[O-])c4)CC3)c([N+](=O)[O-])c2)c1`, in the experiment with J774.A1 [1], the Activity is 41.95%. Also, the outcome in the experiment on J774.A1 [2] was inactive.

`CN(C)c1ccc(S(=O)(=O)Cc2ccccc2)cc1[N+](=O)[O-]`: the result in the experiment on J774.A1 [1] and in the experiment on J774.A1 [2] was inactive.

In the case of `CCN1CCN(c2ccc(S(=O)(=O)Cc3ccccc3)cc2[N+](=O)[O-])CC1`, the Activity in the experiment on J774.A1 [1] was 21.24%. Moreover, the outcome with J774.A1 [2] was inactive.

`COCCN1CCN(c2ccc(S(=O)(=O)Cc3ccc(C)cc3)cc2[N+](=O)[O-])CC1`: in the experiment with J774.A1 [1], the Activity stood at 2.98%. Besides, the outcome with J774.A1 [2] was inactive.

On to `COc1cccc(CS(=O)(=O)c2ccc(N(C)C)c([N+](=O)[O-])c2)c1`, for which the Activity in the experiment on J774.A1 [1] was found to be 8.62%. The result in the experiment with J774.A1 [2] was inactive.

`CCN1CCN(c2ccc(S(=O)(=O)Cc3cccc(F)c3)cc2[N+](=O)[O-])CC1`: the Activity is 58.89% in the experiment with J774.A1 [1] and 24.43% with J774.A1 [2].

For `CCN1CCN(c2ccc(S(=O)(=O)Cc3ccc(F)cc3)cc2[N+](=O)[O-])CC1`, the Activity with J774.A1 [1] amounted to 31.39%. Also, in the experiment on J774.A1 [2], the result was inactive.

In the case of `O=[N+]([O-])c1cc(S(=O)(=O)Cc2ccc(F)cc2)ccc1N1CCN(CCO)CC1`, the figures for the Activity with J774.A1 [1] and in the experiment with J774.A1 [2] were 54.2% and 29.96%, respectively.

`CN(C)c1ccc(S(=O)(=O)Cc2ccc(F)cc2)cc1[N+](=O)[O-]`: the outcome in the experiment on J774.A1 [1] and in the experiment with J774.A1 [2] was inactive.

For the molecule `O=[N+]([O-])c1cc(S(=O)(=O)Cc2cccc(F)c2)ccc1N1CCN(CCO)CC1`, the Activity in the experiment on J774.A1 [1] was determined as 4.55%. For the same molecule, the outcome in the experiment on J774.A1 [2] was inactive.

In the case of `CC(=O)N1CCN(c2ccc(S(=O)(=O)Cc3ccc(C)cc3)cc2[N+](=O)[O-])CC1`, in the experiment with J774.A1 [1], the Activity is given as 16.83%. Moreover, in the experiment with J774.A1 [2], the outcome was inactive.

Regarding `C[C@@H]1C[C@H]2[C@@H]3CCC4=CC(=O)C=C[C@]4(C)[C@@]3(F)[C@@H](O)C[C@]2(C)[C@@]1(O)C(=O)CO`, the outcome with Mus musculus [3], with Mus musculus [4] and in the experiment with Mus musculus [5] was Active.

Take `COCCN1CCN(c2ccc(S(=O)(=O)Cc3cccc(OC)c3)cc2[N+](=O)[O-])CC1`: the result in the experiment with J774.A1 [1] and in the experiment with J774.A1 [2] was inactive.

For the molecule `COc1cccc(CS(=O)(=O)c2ccc(N3CCN(C(C)=O)CC3)c([N+](=O)[O-])c2)c1`, the Activity with J774.A1 [1] was found to be 5.7%. Moreover, the result in the experiment on J774.A1 [2] was inactive.

For the molecule `CC(=O)N1CCN(c2ccc(S(=O)(=O)Cc3ccc(F)cc3)cc2[N+](=O)[O-])CC1`, the Activity is given as 33.81% in the experiment with J774.A1 [1] and 10.99% in the experiment with J774.A1 [2].

In the case of `COc1cccc(CS(=O)(=O)c2ccc(N3CCNCC3)c([N+](=O)[O-])c2)c1`, in the experiment with J774.A1 [1], the Activity is 18.18%. Moreover, the result in the experiment on J774.A1 [2] was inactive.

`COCCN1CCN(c2ccc(S(=O)(=O)Cc3ccc(F)cc3)cc2[N+](=O)[O-])CC1`: in the experiment on J774.A1 [1], the Activity came out at 12.89%. Also, the result with J774.A1 [2] was inactive.

As to `CN1CCN(c2ccc(S(=O)(=O)Cc3ccccc3)cc2[N+](=O)[O-])CC1`, the Activity stood at 53.04% in the experiment on J774.A1 [1] and 16.86% in the experiment on J774.A1 [2].

For the molecule `O=[N+]([O-])c1cc(S(=O)(=O)Cc2ccccc2)ccc1N1CCN(CCO)CC1`, the Activity in the experiment on J774.A1 [1] is 56.59%; with J774.A1 [2] it was 29.04%.

In the case of `O=[N+]([O-])c1cccc(CN2CCN(c3ccc(S(=O)(=O)Cc4ccc(F)cc4)cc3[N+](=O)[O-])CC2)c1`, the Activity is given as 59.52% in the experiment with J774.A1 [1] and 27.46% in the experiment on J774.A1 [2].

Consider `COCCN1CCN(c2ccc(S(=O)(=O)Cc3cccc(F)c3)cc2[N+](=O)[O-])CC1`, for which, in the experiment on J774.A1 [1], the Activity is 0.29%. In the experiment on J774.A1 [2], the result was inactive.

Consider `O=[N+]([O-])c1cccc(CN2CCN(c3ccc(S(=O)(=O)Cc4cccc(F)c4)cc3[N+](=O)[O-])CC2)c1`, for which the Activity in the experiment on J774.A1 [1] is 59.44%; in the experiment on J774.A1 [2] it was 22.51%.

As usually defined, the IC50 is the concentration that gives 50% inhibition. As to `CC(=O)N1CCN(c2ccc(S(=O)(=O)Cc3cccc(F)c3)cc2[N+](=O)[O-])CC1`, the IC50 was 28.9 µM in the experiment with J774.A1 [6] and 14.7 µM with J774.A1 [7]. In the experiment with J774.A1 [6], the outcome was Active. Besides, the figures for the Activity in the experiment on J774.A1 [1], in the experiment on J774.A1 [2] and in the experiment on J774.A1 [7] were 62.38%, 36.28% and “Dose-Dependent Effect”, respectively.

For the molecule `CCN1CCN(c2ccc(S(=O)(=O)Cc3ccc(C)cc3)cc2[N+](=O)[O-])CC1`, the Activity with J774.A1 [1] was determined as 52.95%. For the same molecule, in the experiment with J774.A1 [2], the result was inactive.

Turning to `CC(=O)N1CCN(c2ccc(S(=O)(=O)Cc3ccccc3)cc2[N+](=O)[O-])CC1`, the Activity in the experiment with J774.A1 [1] is 40.41%; with J774.A1 [2] it was 19.12%.

Turning to `O=[N+]([O-])c1ccc(N2CCN(c3ccc(S(=O)(=O)Cc4cccc(F)c4)cc3[N+](=O)[O-])CC2)cc1`, the IC50 in the experiment with J774.A1 [6] turned out to be 23.4 µM; in the experiment on J774.A1 [7], 6.01 µM. The result in the experiment with J774.A1 [6] was Active. Also, the Activity was 68.87% in the experiment with J774.A1 [1], 12.18% in the experiment with J774.A1 [2] and “Dose-Dependent Effect” with J774.A1 [7].

In the case of `Cc1ccc(CS(=O)(=O)c2ccc(N3CCN(CCO)CC3)c([N+](=O)[O-])c2)cc1`, the result in the experiment on J774.A1 [1] and in the experiment on J774.A1 [2] was inactive.

In the case of `O=[N+]([O-])c1cccc(CN2CCN(c3ccc(S(=O)(=O)Cc4ccccc4)cc3[N+](=O)[O-])CC2)c1`, the Activity with J774.A1 [1] is listed as 57.27%. Also, the outcome with J774.A1 [2] was inactive.

As to `COc1cccc(CS(=O)(=O)c2ccc(N3CCN(CCO)CC3)c([N+](=O)[O-])c2)c1`, the Activity in the experiment with J774.A1 [1] was 15.23%. Further, the outcome in the experiment on J774.A1 [2] was inactive.

Consider `O=[N+]([O-])c1ccc(N2CCN(c3ccc(S(=O)(=O)Cc4ccccc4)cc3[N+](=O)[O-])CC2)cc1`, for which, in the experiment with J774.A1 [1], the Activity was determined as 51.52%. The result in the experiment on J774.A1 [2] was inactive.

For the molecule `O=[N+]([O-])c1ccc(N2CCN(c3ccc(S(=O)(=O)Cc4ccc(F)cc4)cc3[N+](=O)[O-])CC2)cc1`, the Activity in the experiment on J774.A1 [1] turned out to be 62.47%; in the experiment with J774.A1 [2], 18.6%.

In the case of `O=[N+]([O-])c1ccc(CN2CCN(c3ccc(S(=O)(=O)Cc4ccc(F)cc4)cc3[N+](=O)[O-])CC2)cc1`, the outcome in the experiment with J774.A1 [6] and in the experiment with J774.A1 [7] was inactive. In addition, the results for the Activity in the experiment on J774.A1 [1] and in the experiment with J774.A1 [2] were 71.54% and 26.45%, respectively.

As for `COc1cccc(CS(=O)(=O)c2ccc(N3CCN(c4ccc([N+](=O)[O-])cc4)CC3)c([N+](=O)[O-])c2)c1`, in the experiment on J774.A1 [1], the Activity was 66.21%. Further, the outcome in the experiment with J774.A1 [2] was inactive.

Take `CN(C)c1ccc(S(=O)(=O)Cc2cccc(F)c2)cc1[N+](=O)[O-]`: the result in the experiment with J774.A1 [1] and with J774.A1 [2] was inactive.

Turning to `CN(C)CCS(=O)(=O)Cc1ccc(Br)cc1`, in the experiment on J774.A1 [1], the Activity amounted to 79.61%. Moreover, the result with J774.A1 [2] was inactive.

Take `COCCN1CCN(c2ccc(S(=O)(=O)Cc3ccccc3)cc2[N+](=O)[O-])CC1`: the result with J774.A1 [1] and in the experiment on J774.A1 [2] was inactive.

Values taken from ChEMBL document CHEMBL5223148, “Design, synthesis, and bioactivity evaluation of novel 1-(4-(benzylsulfonyl)-2-nitrophenyl) derivatives as potential anti-inflammatory agents against LPS-induced acute lung injury” (Bioorg Med Chem Lett, 2023).
